# Screens (PubChem BioAssay)
# Most compounds without a hit are left out; they make up all but 9% or so of the library.
# Htt clearance: mutant huntingtin protein clearance; HeLa Exon1htt(103Q)mCFP, aggregate imaging; zero = plate's median compound well; inhibition, % at 1.5 µM; 0.42% of 47,000 active; AID 853;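 active = inhibition of aggregate fluorescence above about 70%, also judged a hit by eye on the cell image, limit read from the data, passing the limit was not always enough; inconclusive = no rule stated for this call; inactive = not judged a hit on image review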;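 also: cells exposed to compound for three days before fixation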
# M1 antagonist: blocks the rat M1 muscarinic receptor response to acetylcholine | CHO-M1 cells, Fluo-4 calcium, ACh EC80 antagonist mode; hits give low values | B-score at 10 µM | 3.4% of 64,000 active | AID 628;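 active = calcium fluorescence response, raw or row-and-column corrected B-score, differing from the plate sample mean either way at a set confidence level, mostly lower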
# D1 allo mod: allosterically modulates the human D1 dopamine receptor. P21728. HEK293 D1, CRE-luciferase, dopamine EC30 potentiation; actives deviate in either direction. B-score at 10 µM. 5.9% of 58,000 active;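 active = luminescence count or its row- and column-corrected plate score outside the 99.7% band of the plate's sample wells, on either side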
# M1 ag: activates the M1 muscarinic receptor. CHO-M1 cells, Fluo-4 calcium fluorescence, agonist mode; hits give high values. B-score at 10 µM. 3% of 64,000 active. AID 626;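 active = fluorescence rise, raw or as B-score row- and column-corrected plate score, outside the 99.7% band of its plate's samples, either direction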
# AP complement: orthogonal test for alternative complement pathway inhibitors; 0.08% of 62,000 active; inhibition, % at 5 µM; AID 1235; Human serum alternative complement pathway, LPS-coated ELISA, C3 deposition; tested in compound mixtures;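 active = inhibition above 30% in each of the two pooled mixtures holding the compound, so the lower value exceeds 30%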;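 also: 0% = serum in Mg-EGTA without compound and 100% = EDTA serum blank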
#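 Test system – human serum alternative complement pathway, C3 deposition on LPS-coated wells · Buffer or medium – diluted human serum in Mg2+-EGTA GVB++ · Compound dosing – 5 µM each compound, pools of ten, 50 µM per pool · Schedule – 1 h serum-compound exposure at 37 °C · Measured by – Anti-C3 ELISA, OD 450 nm · Read-out basis – percent inhibition of C3 deposition onto LPS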
# M1 agonist conf: rat M1 muscarinic agonism, confirmation | shares compounds with M1 ag | CHO-M1 cells, Fluo-4 calcium fluorescence, agonist mode; actives lie on both sides | fluorescence change (max-min) at 10 µM | 19% of 1,700 active | AID 1488;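 active = fluorescence change differs from the solvent-only DMSO control mean at a set confidence level in both duplicate runs; inconclusive = differs from solvent-only control mean in just one of two runs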;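 also: an EC20 dose of acetylcholine follows compound addition during the same imaging run; raw fluorescence intensity difference in instrument units with no normalization to controls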
# M4 agonist ctr: rat M4 muscarinic agonism, M1 counter-screen; 9% of 1,700 active; CHO M4/Gqi5 cells, Fluo-4 calcium fluorescence, agonist mode; actives lie on both sides; fluorescence change (max-min) at 10 µM; AID 1741; shares compounds with M1 ag;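 active = fluorescence change differing from the plate's solvent-only control wells at 99.7% confidence in both duplicates, whether higher or lower; inconclusive = differs from solvent controls in only one of two duplicates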
# Target sequence (P08485 whole entry, looked up): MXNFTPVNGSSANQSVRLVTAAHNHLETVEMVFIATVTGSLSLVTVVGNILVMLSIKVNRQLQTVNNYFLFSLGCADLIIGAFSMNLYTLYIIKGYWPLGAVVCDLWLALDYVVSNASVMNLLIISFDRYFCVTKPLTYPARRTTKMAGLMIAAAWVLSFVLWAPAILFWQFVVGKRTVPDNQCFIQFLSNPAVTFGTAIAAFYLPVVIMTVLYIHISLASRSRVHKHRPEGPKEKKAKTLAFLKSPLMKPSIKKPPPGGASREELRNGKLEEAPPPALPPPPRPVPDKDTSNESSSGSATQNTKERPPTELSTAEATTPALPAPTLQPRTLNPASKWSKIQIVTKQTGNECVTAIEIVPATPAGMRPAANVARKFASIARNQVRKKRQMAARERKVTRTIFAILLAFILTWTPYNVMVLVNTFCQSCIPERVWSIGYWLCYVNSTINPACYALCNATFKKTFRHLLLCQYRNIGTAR
# * = called active by the depositor; ? = inconclusive; . = no result shown.
SMILES,Htt clearance,M1 antagonist,D1 allo mod,M1 ag,AP complement,M1 agonist conf,M4 agonist ctr
C#CCSc1nnc(-c2ccc(OC)cc2)o1,8,.,.,.,.,.,.
COC(=O)C(NC=O)C(O)(Cc1ccccc1)C(F)(F)F (centres undefined),.,-0.26,.,0.77,-13,.,.
Cc1ccc2nc(SCC(=O)c3cc(C)n(C)c3C)[nH]c2c1,36,.,.,.,.,.,.
CN(C)S(=O)(=O)c1ccc(NC(=O)c2ccccn2)cc1,22,-0.99,-1.1,-1,6,.,.
Cc1csc(=O)n1CCC(=O)O,48,-0.098,0.55,0.047,10,.,.
O=c1[nH]c2ccccc2n1CCCN1CCN(C(c2ccccc2)c2ccccc2)CC1,.,-10,-5.2,0.27,20,.,.
CCN(CC)CCCN(Cc1cc2cc3c(cc2[nH]c1=O)OCCO3)C(=O)Nc1ccc(F)cc1,.,-2,-0.32,0.29,-24,.,.
O=C(CN(c1ccccc1F)S(=O)(=O)c1ccccc1)N1CCCCCC1,.,-0.046,-0.93,1,8,.,.
Cc1ccc(S(=O)(=O)CC(=O)N(C)C)cc1,-45,0.15,-0.055,2,22,.,.
Cc1nc(SCc2c(F)cccc2Cl)c2c(=O)n(C)c(=O)n(C)c2n1,28,-0.017,4.9,-0.54,9,.,.
C#CC1(O)CC(C)N(C)C(C)C1 (centres undefined),.,0.28,-1.5,2.4*,-7,-11,-24
CCOC(=O)COn1c(=O)c(-c2cccs2)[n+]([O-])c2ccccc21,.,-0.076,0.049,88*,-2,800*,?
Cc1[nH]c2ccc(-c3nnc(SCC(=O)N4CCCc5ccccc54)o3)cc2c1C,-83,-1.1,0.035,45*,-10,?,-41
CCN(CC)c1nc2ccccc2nc1C(C#N)C(=O)NCCCOC (centres undefined),.,-0.6,2.3,5*,18,-4,-30
COC(=O)CSc1nnc(-c2ccncc2)n1N,-17,1.9,0.028,4.5*,4,?,-46
CCOn1c(=O)c(-c2ccc(OC)cc2)[n+]([O-])c2ccccc21,-36,-0.89,0.4,5.2*,-8,?,-92
CCOC(=O)N1CCN(C(=O)c2cnn(-c3ccccc3)c2NC(=O)c2ccccc2F)CC1,.,-0.31,-0.97,0.3,3,.,.
COc1ccc(-c2noc(Cc3cccs3)n2)cc1,.,0.33,-0.5,5.3*,12,-17,?
O=C(c1ccc(Cl)c(F)c1F)N1CCCC1,.,1.7,0.69,-0.99,-1,.,.
C/C(N)=C(/C#N)C(=O)CN1CCCCC1,.,0.57,0.92,0.58,0,.,.
C=CCn1c(N)c(C(=O)NCC2CCCO2)sc1=S (centres undefined),.,0.42,0.081,-0.018,3,.,.
COCCn1c(C)cc(C(=O)COc2nc3ccccc3nc2C)c1C,.,1,-1.8,5.2*,2,-9.6,-14
CCC(c1nnnn1C(C)C)N1CCN(C2CCCC2)CC1 (centres undefined),5,-1.2,-0.0057,-0.86,-13,.,.
CCOc1cc(-c2nc3ccccn3c2NCC2CCCO2)ccc1O (centres undefined),.,-1.8*,-4.1*,10*,-10,-4.3,-10
COCCSc1ccccc1C(=O)Nc1nnc(COC)s1,.,0.43,0.49,-0.13,-16,.,.
SMILES,Htt clearance,M1 antagonist,D1 allo mod,M1 ag,AP complement,M1 agonist conf,M4 agonist ctr
CN(C)CCNC(=O)C12CC3(C)CC(C)(CC(C)(C3)C1)C2,.,-0.94,.,3.3*,5,?,-70
c1ccc(Cn2nnnc2C(c2cccnc2)N2CCN(c3ccccc3)CC2)cc1 (centres undefined),37,-1.1,-0.13,6.1*,7,?,?
Cc1cc(=O)oc2cc(OC(C)C(=O)N3CCOCC3)ccc12 (centres undefined),-30,.,.,.,.,.,.
Cc1ccccc1S(=O)(=O)Cc1ccc(C(=O)N2CCN(c3ccc(F)cc3)CC2)o1,27,-0.86,0.61,3.2*,0,-9.4,-54
COc1ccc(C)cc1S(=O)(=O)N(CC(=O)N1CCCC1)c1ccccc1,9,0.54,-0.53,1.1,-2,.,.
CCOCCCNC(=O)C1CCN(C(=O)N(C)C)CC1,.,1.6,-0.85,-0.45,-5,.,.
OC(CN1CCOCC1)CN(c1ccccc1)c1ccccc1 (centres undefined),13,-0.071,-1.6,-0.6,0,.,.
O=C(OCc1cccs1)c1ccccc1NS(=O)(=O)c1ccc2c(c1)OCCO2,2,1,2.4,4*,12,-12,-48
CC(=O)c1c(C)[nH]c(C(=O)Nc2cc(C)ccc2C)c1C,-17,-0.034,-1.9,-0.043,13,.,.
COc1ccc(OCc2nnc(SC(C)C(=O)Nc3nccs3)n2-c2ccccc2)cc1 (centres undefined),?,0.74,-0.065,-0.6,16,.,.
Cc1cc(NC(=O)c2cnn3cccnc23)nn1CC(=O)Nc1cccnc1,-33,-0.13,-0.061,-0.012,-5,.,.
CCCCCOC(=O)c1ccccc1C(=O)O,.,-0.33,-0.097,3*,-7,-9.3,?
CC1CCCCN1C(=O)Nc1cccc(Cl)c1 (centres undefined),59,-19*,0.79,16*,4,?,-59
Nc1nnc(SCc2cccc(C(F)(F)F)c2)s1,9,0.97,0.13,1.6*,18,-11,?
O=C(Nc1nc(-c2ccccc2)cs1)C1CCCN(S(=O)(=O)c2ccccc2)C1 (centres undefined),-22,-0.91,0.47,4.5*,8,?,-34
CCOc1ccc(Nc2ncnc3c2cnn3-c2ccccc2)cc1,.,-0.04,1.3,3.2*,12,-19,?
COc1ccc(CNc2nc3c(c(C(F)(F)F)n2)CCCCC3)cc1,.,0.12,.,-0.25,11,.,.
CCOc1ccc(C2=[N+]([O-])C(C)(C)N(O)C2(C)C)cc1,.,2.7*,-0.2,3.6*,-8,-20,?
CC(C)c1cc(=O)oc2c3c4c(cc12)CCCN4CCC3,.,-0.15,0.66,106*,8,612*,614*
CC(=O)C(C(C)=O)c1c(Cl)c(O)c(O)c2c(C(=O)c3ccccc3)coc12,64,-0.34,-1.4,2.9,-15,.,.
CCOC(=O)CSc1ccc(S(=O)(=O)N(C)C2CCCCC2)cc1[N+](=O)[O-],-17,.,.,.,.,.,.
CC(=O)NC1(C2CCCCC2=O)CCCCC1 (centres undefined),30,1.2,-0.083,3.6*,5,-4,-46
CC(C)N1CC=C2C(C#N)=C(N)C(C#N)(C#N)C(c3ccccc3)C2C1 (centres undefined),.,-0.3,.,225*,21,427*,400*
COc1ccc(S(=O)(=O)N2CCC[C@H]2C(=O)NC2=NCCS2)cc1,0,.,.,.,.,.,.
